Measurements as given in ChEMBL document CHEMBL1811858, “A class of oral N-[(1S,3S)-1-methyl-1,2,3,4-tetrahydro-β-carboline-3-carbonyl]- N'-(amino-acid-acyl)hydrazine: discovery, synthesis, in vitro anti-platelet aggregation/in vivo anti-thrombotic evaluation and 3D QSAR analysis” (Eur J Med Chem, 2011).

Legend:
[1] = Antiplatelet activity in pig platelet assessed as inhibition of ADP-induced aggregation measured for 5 mins by aggregometry (reference value: 50.16 +/- 3.65%); assay type: functional, cell-based; settings: Sus scrofa
[2] = Antiplatelet activity in pig platelet assessed as inhibition of platelet activating factor-induced aggregation measured for 5 mins by aggregometry (reference value: 52.30 +/- 1.78%); assay type: functional, cell-based; settings: Sus scrofa
[3] = Antiplatelet activity in pig platelet assessed as inhibition of arachidonic acid-induced aggregation measured for 5 mins by aggregometry (reference value: 49.62 +/- 2.90%); assay type: functional, cell-based; settings: Sus scrofa
[4] = tested on: Rattus norvegicus; experiment: Antithrombotic activity in pentobarbital sodium anesthetized Wistar rat assessed as decrease in thrombus weight at 10 nmol/kg, po (reference value: 28.21=/-1.11 mg); assay type: functional
In short: (§1)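 Male Wistar rats (250–300 g) received test agents orally, dissolved in NS and kept on ice; NS served as the vehicle control. After 30 min, rats were anaesthetised with pentobarbital sodium (80.0 mg/kg, i.p.). The right carotid artery and left jugular vein were exposed and joined through a polyethylene tube holding a weighed 6 cm thread. Wet thrombus weight is reported as mean ± SD in mg.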

[5] = tested on: Rattus norvegicus; experiment: Antithrombotic activity in pentobarbital sodium anesthetized Wistar rat assessed as decrease in thrombus weight at 1 nmol/kg, po; assay type: functional; in short: as §1
[6] = tested on: Rattus norvegicus; experiment: Antithrombotic activity in pentobarbital sodium anesthetized Wistar rat assessed as decrease in thrombus weight at 0.1 nmol/kg, po; assay type: functional; in short: as §1
[7] = tested on: Rattus norvegicus; experiment: Antithrombotic activity in po dosed Wistar rat assessed as decrease in thrombus weight; assay type: functional, organism-based; in short: as §1
[8] = Antiplatelet activity in pig platelet assessed as inhibition of ADP-induced aggregation at 1.7 mM measured for 5 mins by aggregometry; assay type: functional, Sus scrofa; parameters: scale not given: the % may be the effect or the level left
[9] = Antiplatelet activity in pig platelet assessed as inhibition of platelet activating factor-induced aggregation at 1.7 mM measured for 5 mins by aggregometry; assay type: functional, Sus scrofa; parameters: scale not given: the % may be the effect or the level left
[10] = Antiplatelet activity in pig platelet assessed as inhibition of arachidonic acid-induced aggregation at 1.7 mM measured for 5 mins by aggregometry; assay type: functional, Sus scrofa; parameters: scale not given: the % may be the effect or the level left
[11] = tested on: Rattus norvegicus; experiment: Antithrombotic activity in pentobarbital sodium anesthetized Wistar rat assessed as thrombus weight at 160 umol/kg, po (reference value: 28.21=/-1.11 mg); assay type: functional; in short: as §1
[12] = tested on: Rattus norvegicus; experiment: Antithrombotic activity in pentobarbital sodium anesthetized Wistar rat assessed as decrease in thrombus weight at 100 nmol/kg, po (reference value: 28.21=/-1.11 mg); assay type: functional; in short: as §1

SMILES	IC50 [1] [µM]	IC50 [2] [µM]	IC50 [3] [µM]	Activity [4] [mg]	further results
C[C@@H]1N[C@H](C(=O)NNC(=O)[C@@H](N)CC(N)=O)Cc2c1[nH]c1ccccc21	609	507	19.7	20.42	
C[C@@H]1N[C@H](C(=O)NNC(=O)[C@@H](N)Cc2ccccc2)Cc2c1[nH]c1ccccc21	307	109	7.1	21	
C[C@@H]1N[C@H](C(=O)NNC(=O)[C@@H](N)[C@@H](C)O)Cc2c1[nH]c1ccccc21	531	31.9	4.7	18.67	Activity [5]: 22.77 mg; Activity [6]: 27.22 mg; Activity [7]: Dose-dependent effect
CC(C)[C@H](N)C(=O)NNC(=O)[C@@H]1Cc2c([nH]c3ccccc23)[C@H](C)N1	156	50	3.7	24.01	
CC(=O)Oc1ccccc1C(=O)O [ASPIRIN]					Activity [8]: 31.14%; Activity [9]: 33.22%; Activity [10]: 34.5%; Activity [11]: 18.24 mg
CSCC[C@H](N)C(=O)NNC(=O)[C@@H]1Cc2c([nH]c3ccccc23)[C@H](C)N1	417	52.9	21.7	18.55	
C[C@@H]1N[C@H](C(=O)NNC(=O)[C@@H](N)CCCCN)Cc2c1[nH]c1ccccc21	321	106	3.4	18.97	
C[C@@H]1N[C@H](C(=O)NNC(=O)[C@@H](N)CO)Cc2c1[nH]c1ccccc21	276	119	19.9	19.04	
C[C@@H]1N[C@H](C(=O)NNC(=O)CN)Cc2c1[nH]c1ccccc21	722	348	20.7	23.74	
C[C@@H]1N[C@H](C(=O)NNC(=O)[C@@H](N)CCC(N)=O)Cc2c1[nH]c1ccccc21	598	267	18.5	21.01	
C[C@@H]1N[C@H](C(=O)NNC(=O)[C@@H]2CCCN2)Cc2c1[nH]c1ccccc21	166	134	20.6	20.39	
C[C@@H]1N[C@H](C(=O)NNC(=O)[C@@H](N)CCC(=O)OCc2ccccc2)Cc2c1[nH]c1ccccc21	524	362	6.3	21.36	
C[C@@H]1N[C@H](C(=O)NN)Cc2c1[nH]c1ccccc21	611	111	21.5		Activity [12]: 21.23 mg

Continued, in another order:

IC50 [1] [µM]	IC50 [2] [µM]	IC50 [3] [µM]	SMILES	Activity [4] [mg]	further results
117	196	5.2	C[C@@H]1N[C@H](C(=O)NNC(=O)[C@@H](N)CC(=O)OCc2ccccc2)Cc2c1[nH]c1ccccc21	19.65	
152	12.7	13	C[C@@H]1N[C@H](C(=O)NNC(=O)[C@@H](N)Cc2ccc(O)cc2)Cc2c1[nH]c1ccccc21	20.24	
51.1	1.4	2.4	CC[C@H](C)[C@H](N)C(=O)NNC(=O)[C@@H]1Cc2c([nH]c3ccccc23)[C@H](C)N1	20.62	
94.6	7.7	4.8	C[C@@H]1N[C@H](C(=O)NNC(=O)[C@@H](N)Cc2cnc[nH]2)Cc2c1[nH]c1ccccc21	19.75	
21.7	4.3	0.6	C[C@@H]1N[C@H](C(=O)NNC(=O)[C@@H](N)Cc2c[nH]c3ccccc23)Cc2c1[nH]c1ccccc21	18.87	
118	162	20	C[C@H](N)C(=O)NNC(=O)[C@@H]1Cc2c([nH]c3ccccc23)[C@H](C)N1	20.06	
31.6	1.2	3.2	CC(C)C[C@H](N)C(=O)NNC(=O)[C@@H]1Cc2c([nH]c3ccccc23)[C@H](C)N1	21.06	
